Measured values taken from ChEMBL document CHEMBL1287748, “Design, synthesis and in vitro antimalarial evaluation of triazole-linked chalcone and dienone hybrid compounds” (Bioorg Med Chem, 2010).
pIC50: −log10 of the molar value.

Assays:
[1] = test system: Plasmodium falciparum; experiment: Antimalarial activity against chloroquine-sensitive Plasmodium falciparum D10 after 48 hrs; assay type: functional, organism-based; conditions: D10, 48 h
Method in brief: (§1)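 P. falciparum asexual culture in RPMI 1640 with glucose, HEPES, hypoxanthine, 5% Albumax, bicarbonate and gentamicin, sorbitol-synchronized at ring stage when needed. DMSO stocks serially diluted twofold in medium and added to parasitized erythrocytes at 2% hematocrit. Incubation 48 h at 37 °C under 3% O2/4% CO2/93% N2. pLDH read-out with Malstat plus NBT/PES at 620 nm. Runs in duplicate on two occasions; IC50 fitted from dose–response curves.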

[2] = test system: Plasmodium falciparum; experiment: Antimalarial activity against chloroquine-resistant Plasmodium falciparum Dd2 after 48 hrs; assay type: functional, organism-based; conditions: Dd2, 48 h; method in brief: as §1
[3] = test system: Plasmodium falciparum; experiment: Antimalarial activity against chloroquine-resistant Plasmodium falciparum W2 after 48 hrs by FACS analysis in presence of 10 % human serum; assay type: functional, organism-based; conditions: W2, 48 h
Method in brief: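 W2 parasites grown in standard medium containing 10% human serum. Growth inhibition assay as in earlier published work, with parasite development scored by flow cytometry (FACS).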

[4] = Inhibition of beta-hematin formation assessed as equivalents of drug relative to hematin; assay type: functional
Method in brief: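 Colorimetric assay quantifying a compound's inhibition of the conversion of hematin to beta-hematin. IC50 is expressed in equivalents of compound relative to hematin.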

Structure (SMILES) | pIC50 [1] | pIC50 [2] | pIC50 [3] | IC50 [4]
COc1cc(/C=C/C(C)=O)ccc1OCc1cn([C@H]2C[C@H](n3cc(C)c(=O)[nH]c3=O)O[C@@H]2CO)nn1 | 4.92 | 4.79 |  | 
C#CCOc1ccc(/C=C/C(=O)/C=C/c2ccc(F)cc2)cc1OC | 5.01 | 5.19 | 4.67 | 
[N-]=[N+]=Nc1ccnc2cc(Cl)ccc12 | < 4.70 | < 4.70 | < 4.70 | 
C#CCOc1ccc(/C=C/C(=O)/C=C/c2ccc(OC)cc2)cc1OC | 4.93 | 4.97 | < 4.70 | 
COc1cc(/C=C/C(=O)c2ccc(OC)c(OC)c2OC)ccc1OCc1cn([C@H]2C[C@H](n3cc(C)c(=O)[nH]c3=O)O[C@@H]2CO)nn1 | 5.48 | 5.43 | 5.27 | 
COc1ccc(C(=O)/C=C/c2ccc(OCc3cn([C@H]4C[C@H](n5cc(C)c(=O)[nH]c5=O)O[C@@H]4CO)nn3)c(OC)c2)c(OC)c1 | 5.82 | 5.36 | 5.27 | 
C#CCOc1ccc(/C=C/C(=O)c2ccc(OC)cc2OC)cc1OC |  | 5.37 |  | 0.5 equiv
COc1cc(/C=C/C(=O)/C=C/c2ccc(F)cc2)ccc1OCc1cn([C@H]2C[C@H](n3cc(C)c(=O)[nH]c3=O)O[C@@H]2CO)nn1 | 5.77 | 5.59 |  | 
COc1cc(/C=C/C(=O)/C=C/c2ccc(F)cc2)ccc1OCc1cn(-c2ccnc3cc(Cl)ccc23)nn1 | 5.03 | 5.03 | < 4.70 | 
COc1ccc(C(=O)/C=C/c2ccc(OCc3cn([C@H]4C[C@H](n5cc(C)c(=O)[nH]c5=O)O[C@@H]4CO)nn3)c(OC)c2)cc1 | 5.54 | 5.21 | 5.10 | 
C#CCOc1ccc(/C=C/C(=O)/C=C/c2ccc(OC)c(OC)c2OC)cc1OC | 6.05 | 5.85 | 5.04 | 
COc1cc(C=O)ccc1OCc1cn(-c2ccnc3cc(Cl)ccc23)nn1 | < 4.70 | < 4.70 |  | 
C#CCOc1ccc(C(=O)/C=C/c2ccc(F)cc2F)cc1OC | < 4.70 | 5.28 | 5.03 | 
COc1cc(C(=O)/C=C/c2ccc(OC)c(OC)c2OC)ccc1OCc1cn([C@H]2C[C@H](n3cc(C)c(=O)[nH]c3=O)O[C@@H]2CO)nn1 | 5.27 | 5.42 | 5.15 | 
COc1cc(/C=C/C(=O)/C=C/c2ccc(Cl)cc2Cl)ccc1OCc1cn([C@H]2C[C@H](n3cc(C)c(=O)[nH]c3=O)O[C@@H]2CO)nn1 | 5.85 | 5.77 | 5.04 | 
COc1ccc(/C=C/C(=O)/C=C/c2ccc(OCc3cn(-c4ccnc5cc(Cl)ccc45)nn3)c(OC)c2)c(OC)c1 | 5.29 | 5.19 | < 4.70 | 
COc1cc(/C=C/C(=O)/C=C/c2ccc(OC)c(OC)c2OC)ccc1OCc1cn(-c2ccnc3cc(Cl)ccc23)nn1 | 5.60 | 5.68 | 4.73 | 
CCN(CC)CCCC(C)Nc1ccnc2cc(Cl)ccc12 (centres undefined) [CHLOROQUINE] |  |  |  | 1.91 equiv
COc1ccc(/C=C/C(=O)/C=C/c2ccc(OCc3cn([C@H]4C[C@H](n5cc(C)c(=O)[nH]c5=O)O[C@@H]4CO)nn3)c(OC)c2)cc1 | 5.55 | 5.82 | 4.74 | 
COc1cc(/C=C/C(C)=O)ccc1OCc1cn(-c2ccnc3cc(Cl)ccc23)nn1 | 6.10 | 6.15 |  | 
C#CCOc1ccc(/C=C/C(=O)/C=C/c2ccc(Cl)cc2Cl)cc1OC | 5.04 | 5.05 | < 4.70 | 
C#CCOc1ccc(C(=O)/C=C/c2ccc(F)cc2)cc1OC | 5.14 | 5.11 | < 4.70 | 
C#CCOc1ccc(C(=O)/C=C/c2ccc(Cl)cc2Cl)cc1OC | 5.48 | 5.55 | 5.30 | 
COc1ccc(/C=C/C(=O)/C=C/c2ccc(OCc3cn(-c4ccnc5cc(Cl)ccc45)nn3)c(OC)c2)cc1 | 5.52 | 5.68 | 5.28 | 

Structure (SMILES) | pIC50 [1] | pIC50 [2] | pIC50 [3] | IC50 [4]
COc1cc(C(=O)/C=C/c2ccc(F)cc2F)ccc1OCc1cn([C@H]2C[C@H](n3cc(C)c(=O)[nH]c3=O)O[C@@H]2CO)nn1 | 5.41 | 5.32 | 5.15 | 
COc1cc(C(=O)/C=C/c2ccc(F)cc2F)ccc1OCc1cn(-c2ccnc3cc(Cl)ccc23)nn1 | 5.39 | 5.68 | 4.97 | 1.6 equiv
C#CCOc1ccc(C(=O)/C=C/c2ccc(OC)c(OC)c2OC)cc1OC |  | 5.62 |  | 
COc1cc(/C=C/C(=O)/C=C/c2ccc(F)cc2F)ccc1OCc1cn([C@H]2C[C@H](n3cc(C)c(=O)[nH]c3=O)O[C@@H]2CO)nn1 | 5.85 | 5.77 | 4.91 | 
Clc1ccc2c(-n3cc(COc4ccccc4)nn3)ccnc2c1 | < 4.70 | < 4.70 |  | 
C#CCOc1ccc(/C=C/C(=O)/C=C/c2ccc(OC)cc2OC)cc1OC | 5.27 | 5.40 | 4.72 | 
COc1ccc(/C=C/C(=O)/C=C/c2ccc(OCc3cn([C@H]4C[C@H](n5cc(C)c(=O)[nH]c5=O)O[C@@H]4CO)nn3)c(OC)c2)c(OC)c1 | 5.89 | 5.92 | 4.84 | 
COc1cc(C(=O)/C=C/c2ccc(Cl)cc2Cl)ccc1OCc1cn(-c2ccnc3cc(Cl)ccc23)nn1 | 5.22 | 5.72 | 4.94 | 
COc1cc(/C=C/C(=O)c2ccc(OC)c(OC)c2OC)ccc1OCc1cn(-c2ccnc3cc(Cl)ccc23)nn1 | 6.40 | 6.40 | 6.22 | 0.2 equiv
COc1ccc(/C=C/C(=O)c2ccc(OCc3cn(-c4ccnc5cc(Cl)ccc45)nn3)c(OC)c2)c(OC)c1 | 5.28 | 4.93 | 5.18 | Not Active
C#CCOc1ccc(/C=C/C(=O)c2ccc(OC)c(OC)c2OC)cc1OC |  | 5.55 |  | 
C#CCOc1ccc(C(=O)/C=C/c2ccc(OC)cc2OC)cc1OC | < 4.70 | 4.84 |  | 
Cc1cn([C@H]2C[C@H](N=[N+]=[N-])[C@@H](CO)O2)c(=O)[nH]c1=O [ZIDOVUDINE] | < 4.70 | < 4.70 | < 4.70 | 
COc1ccc(C(=O)/C=C/c2ccc(OCc3cn(-c4ccnc5cc(Cl)ccc45)nn3)c(OC)c2)cc1 | 6.22 | 5.66 | 5.30 | 
COc1cc(/C=C/C(=O)/C=C/c2ccc(OC)c(OC)c2OC)ccc1OCc1cn([C@H]2C[C@H](n3cc(C)c(=O)[nH]c3=O)O[C@@H]2CO)nn1 | 5.89 | 5.62 | 5.08 | 
COc1cc(C(=O)/C=C/c2ccc(Cl)cc2Cl)ccc1OCc1cn([C@H]2C[C@H](n3cc(C)c(=O)[nH]c3=O)O[C@@H]2CO)nn1 | 5.43 | 5.72 | 5.08 | 
C#CCOc1ccc(/C=C/C(C)=O)cc1OC | 5.01 | 5.12 | < 4.70 | 
COc1ccc(/C=C/C(=O)c2ccc(OCc3cn([C@H]4C[C@H](n5cc(C)c(=O)[nH]c5=O)O[C@@H]4CO)nn3)c(OC)c2)c(OC)c1 | 4.99 | 4.93 | 5.05 | 
C#CCOc1ccc(/C=C/C(=O)c2ccc(OC)cc2)cc1OC |  | 4.87 |  | 
COc1cc(/C=C/C(=O)/C=C/c2ccc(Cl)cc2Cl)ccc1OCc1cn(-c2ccnc3cc(Cl)ccc23)nn1 | 4.72 | 4.77 | < 4.70 | 
C#CCOc1ccc(/C=C/C(=O)/C=C/c2ccc(F)cc2F)cc1OC | 4.92 | 5.03 | < 4.70 | 
COc1cc(C(=O)/C=C/c2ccc(F)cc2)ccc1OCc1cn([C@H]2C[C@H](n3cc(C)c(=O)[nH]c3=O)O[C@@H]2CO)nn1 | 5.14 | 5.21 | 5.18 | 
COc1cc(/C=C/C(=O)/C=C/c2ccc(F)cc2F)ccc1OCc1cn(-c2ccnc3cc(Cl)ccc23)nn1 | 4.99 | 5.19 | < 4.70 | 
